Measurements reported in ChEMBL document CHEMBL1153910, “Salicylate-urea-based soluble epoxide hydrolase inhibitors with high metabolic and chemical stabilities” (Bioorg Med Chem Lett, 2009).
Converted amounts (≈) assume the structure as drawn. Each block holds one compound with its values, some of them ahead of it. The source made the active and inactive calls. No cut-off for these calls is given here.

Key:
[1] = biological target: T1, Bifunctional epoxide hydrolase 2 (Homo sapiens, UniProt P34913); experiment: Inhibition of human soluble epoxide hydrolase by fluorescence assay
T1 sequence (P34913 whole entry): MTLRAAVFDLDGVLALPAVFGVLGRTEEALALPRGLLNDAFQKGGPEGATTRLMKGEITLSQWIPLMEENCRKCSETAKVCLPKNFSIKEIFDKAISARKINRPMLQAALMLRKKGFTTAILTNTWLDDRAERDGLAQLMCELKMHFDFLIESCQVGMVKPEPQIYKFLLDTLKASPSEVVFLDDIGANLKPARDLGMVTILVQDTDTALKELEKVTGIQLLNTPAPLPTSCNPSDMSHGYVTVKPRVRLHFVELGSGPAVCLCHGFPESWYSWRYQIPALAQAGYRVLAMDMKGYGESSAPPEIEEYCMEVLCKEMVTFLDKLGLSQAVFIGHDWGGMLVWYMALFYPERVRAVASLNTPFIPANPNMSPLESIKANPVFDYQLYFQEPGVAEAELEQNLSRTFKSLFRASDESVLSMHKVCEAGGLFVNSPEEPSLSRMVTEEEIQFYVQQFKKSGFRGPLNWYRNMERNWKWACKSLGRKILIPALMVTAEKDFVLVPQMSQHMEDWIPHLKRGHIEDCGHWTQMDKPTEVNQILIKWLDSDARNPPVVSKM
In short: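 Recombinant human sEH was used, with inhibition measured by a kinetic fluorescent assay and reported as IC50.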

[2] = Metabolic stability in human liver S9 fraction in presence of NADPH assessed as residual parent compound remaining; assay type: ADME, subcellular
In short: (§1)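 Compounds were incubated with human liver S9 fraction, with or without NADPH. Residual parent compound is given as a percentage remaining.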

[3] = Metabolic stability in human liver S9 fraction in absence of NADPH assessed as residual parent compound remaining; assay type: ADME, subcellular; in short: as §1
[4] = Chemical stability assessed as compound hydrolysis after 15 mins in 40 mM NaOH at 22 degC; assay type: physicochemical; details: 0.25 h
[5] = Solubility in 0.1 M sodium phosphate buffer at pH 7.4
[6] = Octanol-water distribution coefficient, log P of the compound; assay type: physicochemical
In short: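 Partitioning was between buffer-saturated 1-octanol and 0.1 M sodium phosphate buffer, pH 7.4. Compound concentration was measured in each phase, and logP = log10([octanol]/[buffer]).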

[7] = Chemical stability in 40 mM NaOH at 22 degC; assay type: physicochemical
[8] = biological target: Prostaglandin G/H synthase 1 (Homo sapiens) (UniProt P23219); experiment: Inhibition of COX1 at 10 uM by fluorescence assay
Sequence of Prostaglandin G/H synthase 1 (Homo sapiens) (P23219 whole entry): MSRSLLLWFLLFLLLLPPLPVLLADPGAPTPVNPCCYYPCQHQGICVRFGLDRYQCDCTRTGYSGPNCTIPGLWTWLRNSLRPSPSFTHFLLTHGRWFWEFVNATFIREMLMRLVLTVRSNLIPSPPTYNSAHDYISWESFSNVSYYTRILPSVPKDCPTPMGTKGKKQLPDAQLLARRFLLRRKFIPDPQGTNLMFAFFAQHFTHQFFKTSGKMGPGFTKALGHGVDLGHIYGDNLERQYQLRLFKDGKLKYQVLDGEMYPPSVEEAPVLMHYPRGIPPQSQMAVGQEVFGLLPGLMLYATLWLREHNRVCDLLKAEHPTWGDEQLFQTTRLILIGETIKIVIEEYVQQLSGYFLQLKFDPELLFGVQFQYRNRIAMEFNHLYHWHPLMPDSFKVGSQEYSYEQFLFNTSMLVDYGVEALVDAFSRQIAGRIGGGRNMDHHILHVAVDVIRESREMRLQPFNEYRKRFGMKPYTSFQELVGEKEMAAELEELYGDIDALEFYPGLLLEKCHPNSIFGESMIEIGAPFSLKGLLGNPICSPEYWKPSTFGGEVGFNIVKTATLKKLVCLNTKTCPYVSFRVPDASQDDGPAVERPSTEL

[9] = Chemical stability assessed as compound remaining after 7 hrs in 40 mM NaOH at 22 degC; assay type: physicochemical; details: read-out: Activity
[10] = biological target: T2, Prostaglandin G/H synthase 2 (Homo sapiens) (UniProt P35354); experiment: Inhibition of COX2 at 10 uM by fluorescence assay
T2 sequence (whole entry): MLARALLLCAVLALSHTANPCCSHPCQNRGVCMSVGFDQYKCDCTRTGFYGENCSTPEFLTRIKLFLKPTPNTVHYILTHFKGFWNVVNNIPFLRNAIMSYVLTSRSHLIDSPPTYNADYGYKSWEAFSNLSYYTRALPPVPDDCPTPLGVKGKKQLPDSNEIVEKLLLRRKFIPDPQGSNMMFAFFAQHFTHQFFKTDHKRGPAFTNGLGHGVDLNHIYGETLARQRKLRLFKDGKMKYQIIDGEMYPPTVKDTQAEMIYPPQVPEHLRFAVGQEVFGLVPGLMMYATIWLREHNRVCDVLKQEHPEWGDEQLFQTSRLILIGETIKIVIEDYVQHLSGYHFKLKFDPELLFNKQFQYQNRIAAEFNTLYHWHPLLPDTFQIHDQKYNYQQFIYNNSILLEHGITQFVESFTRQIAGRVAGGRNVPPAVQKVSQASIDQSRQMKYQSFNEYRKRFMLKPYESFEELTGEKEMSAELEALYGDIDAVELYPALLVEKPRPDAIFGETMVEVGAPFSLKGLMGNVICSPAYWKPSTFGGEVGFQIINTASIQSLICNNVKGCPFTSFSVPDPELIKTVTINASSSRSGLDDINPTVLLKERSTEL

[11] = AUC (0 to infinity) in dog at 0.3 mg/kg, po; assay type: ADME, organism-based, Canis lupus familiaris; set-up: time infinity, dose 0.3 mg/kg, route oral; details: plasma
In short: (§2)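 Dogs were dosed by oral gavage at 0.3 mg/kg in tri-olein-rich oil. Blood concentration–time profiles were followed, and pharmacokinetic parameters were derived from those profiles.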

[12] = Cmax in dog at 0.3 mg/kg, po; assay type: ADME, organism-based, Canis lupus familiaris; set-up: dose 0.3 mg/kg, route oral; details: in vivo; in short: as §2
[13] = Half life in dog at 0.3 mg/kg, po; assay type: ADME, organism-based, Canis lupus familiaris; set-up: dose 0.3 mg/kg, route oral; details: in vivo; in short: as §2
[14] = Tmax in dog at 0.3 mg/kg, po; assay type: ADME, organism-based, Canis lupus familiaris; set-up: dose 0.3 mg/kg, route oral; details: in vivo; in short: as §2
[15] = AUC (0 to 24 hrs) in dog at 0.3 mg/kg, po; assay type: ADME, organism-based, Canis lupus familiaris; set-up: time < 24 hr, dose 0.3 mg/kg, route oral; details: plasma; in short: as §2

IC50 [1]: 0.392 µM
Compound: O=C(O)Cc1ccc(NC(=O)NC23CC4CC(CC(C4)C2)C3)cc1

Compound: COc1ccc(NC(=O)NC23CC4CC(CC(C4)C2)C3)cc1
IC50 [1]: 0.014 µM

IC50 [1]: 0.365 µM
Compound: O=C(Nc1cccc(C(=O)O)c1)NC12CC3CC(CC(C3)C1)C2

IC50 [1]: 0.004 µM
Compound: COC(=O)Cc1ccc(NC(=O)NC23CC4CC(CC(C4)C2)C3)cc1

IC50 [1]: 0.126 µM
Compound: O=C(O)CCc1ccc(NC(=O)NC23CC4CC(CC(C4)C2)C3)cc1

IC50 [1]: 0.0047 µM
Compound: COc1cccc(NC(=O)NC23CC4CC(CC(C4)C2)C3)c1

IC50 [1]: 0.017 µM
Compound: O=C(Nc1ccccc1)NC12CC3CC(CC(C3)C1)C2

Compound: COC(=O)c1cc(NC(=O)NC23CC4CC(CC(C4)C2)C3)ccc1O
Stability [2]: 51% | IC50 [1]: 0.012 µM | Stability [3]: 46%

IC50 [1]: 1.41 µM
Compound: O=C(Nc1ccc(C(=O)O)cc1)NC12CC3CC(CC(C3)C1)C2

Compound: COC(=O)c1cccc(NC(=O)NC23CC4CC(CC(C4)C2)C3)c1
IC50 [1]: 0.014 µM

Stability [4]: Unstable | Stability [2]: 31% | IC50 [1]: 0.011 µM | Stability [3]: 32%
Compound: O=C(Nc1ccc(OC(=O)c2ccccc2)cc1)NC12CC3CC(CC(C3)C1)C2

solubility [5]: 400 µg/mL (≈ 1220 µM) | logP [6]: > 3.9 | Stability [2]: 95% | IC50 [1]: 0.0041 µM | Stability [3]: 97% | half-life [7]: 2 h
Compound: COC(=O)c1ccc(NC(=O)NC23CC4CC(CC(C4)C2)C3)cc1

solubility [5]: 199000 µg/mL (≈ 602000 µM) | logP ([6]; read-out: logP): 1.6 | IC50 [1]: 0.071 µM
Compound: O=C(Nc1ccc(C(=O)O)c(O)c1)NC12CC3CC(CC(C3)C1)C2

IC50 [1]: 0.035 µM
Compound: CN1CCN(C(=O)c2cccc(NC(=O)NC34CC5CC(CC(C5)C3)C4)c2)CC1

Compound: COC(=O)c1ccc(NC(=O)NC23CC4CC(CC(C4)C2)C3)cc1O
solubility [5]: 200 µg/mL (≈ 581 µM) | Activity [8]: inactive | remaining at 7 h [9]: 80% | logP [6]: > 4.1 | Stability [2]: 89% | IC50 [1]: 0.0028 µM | Activity [10]: inactive | AUC(0-inf) [11]: 0.209 µM·h | Cmax [12]: 45 nM | half-life [13]: 7.9 h | Tmax [14]: 1 h | Stability [3]: 93% | AUC(0-t) at 24 h [15]: 0.189 µM·h

IC50 [1]: 0.028 µM
Compound: O=C(Nc1cccc(O)c1)NC12CC3CC(CC(C3)C1)C2

IC50 [1]: 0.024 µM
Compound: O=C(Nc1ccc(O)cc1)NC12CC3CC(CC(C3)C1)C2

Stability [4]: Unstable | Stability [2]: < 0.1% | IC50 [1]: 0.0039 µM | Stability [3]: < 0.1%
Compound: CC(=O)Oc1ccc(NC(=O)NC23CC4CC(CC(C4)C2)C3)cc1

Stability [2]: 56%
Compound: CCOCCOCCOc1cccc(NC(=O)NC23CC4CC(CC(C4)C2)C3)c1

Compound: O=C(Nc1cccc(C(=O)N2CCOCC2)c1)NC12CC3CC(CC(C3)C1)C2
IC50 [1]: 0.025 µM

IC50 [1]: 0.0199 µM
Compound: O=C(O)CCCc1ccc(NC(=O)NC23CC4CC(CC(C4)C2)C3)cc1

AUC(0-inf) [11]: 0.0524 µM·h | Cmax [12]: 18 nM | half-life [13]: 2.9 h | Tmax [14]: 0.5 h | AUC(0-t) at 24 h [15]: 0.0522 µM·h
Compound: O=C(O)CCCCCCCCCCCNC(=O)NC12CC3CC(CC(C3)C1)C2

IC50 [1]: 0.0022 µM
Compound: COC(=O)CCc1ccc(NC(=O)NC23CC4CC(CC(C4)C2)C3)cc1

IC50 [1]: 8.54 µM
Compound: COc1ccccc1NC(=O)NC12CC3CC(CC(C3)C1)C2

IC50 [1]: 0.0058 µM
Compound: CC(=O)Oc1cccc(NC(=O)NC23CC4CC(CC(C4)C2)C3)c1

IC50 [1]: 0.139 µM
Compound: O=C(Nc1ccccc1O)NC12CC3CC(CC(C3)C1)C2

Compound: O=C(Nc1cccc(C(=O)N2CCC(N3CCOCC3)CC2)c1)NC12CC3CC(CC(C3)C1)C2
IC50 [1]: 0.029 µM

IC50 [1]: 0.0031 µM
Compound: COC(=O)CCCc1ccc(NC(=O)NC23CC4CC(CC(C4)C2)C3)cc1

Compound: O=C(Nc1cccc(OC(=O)c2ccccc2)c1)NC12CC3CC(CC(C3)C1)C2
IC50 [1]: 0.0051 µM

IC50 [1]: 0.116 µM
Compound: O=C(Nc1ccc(O)c(C(=O)O)c1)NC12CC3CC(CC(C3)C1)C2
